Experimental data of several laboratories.
Protocols differ between the studies behind these lines. pEC50, pIC50: −log10 of the molar value.
Cell line: A2780
Observed: cell growth or viability

COc1c2c(cc3c1OCO3)[C@]13C=C[C@H](OC)C[C@H]1N(C2)C[C@H]3OC(=O)c1cccc(C)c1
pIC50 (WST-1): < 5.00

CC[C@@H]1C=CC(=O)O[C@@H]1C[C@@H](O)[C@H](C)[C@H](OC)[C@@H](C)Cc1ccccc1
GI50 (MTT; 48 h): 81.9 nM

CC(C)C(=O)Nc1ccc([N+](=O)[O-])c(C(F)(F)F)c1
pIC50 (CCK-8; 48 h): < 4.30

CC(=O)O[C@H]1C(=O)[C@@]2(C)[C@H]([C@H](OC(=O)c3ccccc3)[C@]3(O)C[C@H](OC(=O)[C@H](O)[C@@H](NC(=O)c4ccccc4)c4ccccc4)C(C)=C1C3(C)C)[C@]1(OC(C)=O)CO[C@@H]1C[C@@H]2O
pIC50 (CCK-8; 72 h): 8.09

COc1ccc(C(=O)O[C@@H]2CN3Cc4c(cc5c(c4OC)OCO5)[C@@]24C=C[C@H](OC)C[C@@H]34)cc1OC
pIC50 (WST-1): 5.22

CC[C@]1(O)C[C@H]2CN(CCc3c([nH]c4ccccc34)[C@@](C(=O)OC)(c3cc4c(cc3OC)N(C=O)[C@H]3[C@@](O)(C(=O)OC)[C@H](OC(C)=O)[C@]5(CC)C=CCN6CC[C@]43[C@@H]65)C2)C1
pIC50 (fluorescence; 72 h): 9.66

COc1ccc(C(=O)O[C@@H]2CN3Cc4c(cc5c(c4OC)OCO5)[C@@]24C=C[C@H](OC)C[C@@H]34)cc1
pIC50 (WST-1): < 5.00

Cc1[nH]c2ccccc2c1CCNCc1ccc(/C=C/C(=O)NO)cc1
pIC50 (crystal violet; 48 h): 8.41

Cc1ccc2ccc3ccc(C)nc3c2n1.[C-]#[N+]c1ccc(C)cc1.[C-]#[O+].[C-]#[O+].[C-]#[O+].[Re+]
pEC50 (MTT; 24 h): 5.85

CC[C@@H]1C=CC(=O)O[C@@H]1C[C@@H](OC)[C@H](C)[C@H](OC)[C@@H](C)Cc1ccc(F)cc1
GI50 (MTT; 48 h): 1930 nM

CCC[C@H](Nc1nc(-c2ccc(NC(=O)NCC)c(OC)c2)ncc1C)c1cccnc1
pIC50 (fluorescence; 72 h): 7.26

Nc1ccn([C@@H]2O[C@H](CO)[C@@H](O)C2(F)F)c(=O)n1
pIC50 (CCK-8; 72 h): 8.33

C[C@H]1O[C@@H](n2cc(F)c(=O)[nH]c2=O)[C@H](O)[C@@H]1O
pIC50 (CCK-8; 48 h): < 4.30

CC[C@@H]1C=CC(=O)O[C@@H]1C[C@@H](O)[C@H](C)[C@H](OC)[C@@H](C)Cc1ccc(F)cc1
GI50 (MTT; 48 h): 215 nM
